Measured values as given in ChEMBL document CHEMBL1139060, “4-[6-(2-Aminoethyl)naphthalen-2-yl]benzonitriles are potent histamine H3 receptor antagonists with high CNS penetration” (Bioorg Med Chem Lett, 2007).

Columns and labels:
[1] = target: Histamine H3 receptor (Rattus norvegicus, UniProt Q9QYN8); assay: Displacement of [3H]N-alpha-methylhistamine from histamine H3 receptor in rat cortical membranes; type: cell membranes, Membrane
Summary of the method: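 Competitive binding on rat cerebral cortex membranes, displacing the radioligand [3H]N-α-methylhistamine. Ki obtained from pKi. At least 3 independent pKi determinations per compound.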

[2] = target: Histamine H3 receptor (Homo sapiens, UniProt Q9Y5N1); assay: Displacement of [3H]N-alpha-methylhistamine from human cloned histamine H3 receptor expressed in C6 cells; type: cell-based
Sequence of Histamine H3 receptor (Homo sapiens, UniProt Q9Y5N1) (Q9Y5N1 whole entry): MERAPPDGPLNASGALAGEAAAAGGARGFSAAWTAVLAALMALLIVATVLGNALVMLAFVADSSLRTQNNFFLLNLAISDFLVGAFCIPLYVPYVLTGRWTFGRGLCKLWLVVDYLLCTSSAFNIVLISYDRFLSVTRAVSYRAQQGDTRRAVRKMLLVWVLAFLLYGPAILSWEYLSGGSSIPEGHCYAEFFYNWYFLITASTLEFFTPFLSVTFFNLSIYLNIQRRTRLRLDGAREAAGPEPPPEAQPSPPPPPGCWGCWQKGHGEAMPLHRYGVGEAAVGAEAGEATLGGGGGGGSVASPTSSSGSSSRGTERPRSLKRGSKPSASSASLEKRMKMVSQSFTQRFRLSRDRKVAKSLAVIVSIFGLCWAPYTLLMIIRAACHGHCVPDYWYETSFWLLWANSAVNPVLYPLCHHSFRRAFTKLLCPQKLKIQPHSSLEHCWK
Summary of the method: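 Radioligand displacement with [3H]N-α-methylhistamine on membranes from C6 cells carrying cloned human H3R. Ki derived from pKi.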

[3] = Cmax in rat at 1 mg/kg, po; type: ADME, organism-based; parameters: dose 1 mg/kg, route oral; conditions: in vivo
[4] = AUC (0 to infinity) in rat at 1 mg/kg, po; type: ADME, organism-based; parameters: time infinity, dose 1 mg/kg, route oral; conditions: plasma
[5] = Half life in rat at 1 mg/kg, po; type: ADME, organism-based; parameters: dose 1 mg/kg, route oral; conditions: in vivo
[6] = Ratio of drug level in brain to plasma in rat at 5 mg/kg, iv; type: ADME, organism-based; parameters: dose 5 mg/kg, route intravenous
Summary of the method: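 Rats given 5 mg/kg intravenously; brain and plasma drug concentrations measured one hour after dosing and expressed as a brain-to-plasma ratio.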

[7] = Half life in rat at 1 mg/kg, iv; type: ADME, organism-based; parameters: dose 1 mg/kg, route intravenous; conditions: in vivo
[8] = Volume of distribution in rat at terminal phase at 1 mg/kg, iv; type: ADME, organism-based; parameters: dose 1 mg/kg, route intravenous; conditions: in vivo, read-out: Vbeta
[9] = Oral bioavailability in rat at 1 mg/kg; type: ADME, organism-based; conditions: in vivo
[10] = AUC (0 to infinity) in rat at 1 mg/kg, iv; type: ADME, organism-based; parameters: time infinity, dose 1 mg/kg, route intravenous; conditions: plasma

Sequence of Histamine H3 receptor (Rattus norvegicus, UniProt Q9QYN8) (Q9QYN8 whole entry): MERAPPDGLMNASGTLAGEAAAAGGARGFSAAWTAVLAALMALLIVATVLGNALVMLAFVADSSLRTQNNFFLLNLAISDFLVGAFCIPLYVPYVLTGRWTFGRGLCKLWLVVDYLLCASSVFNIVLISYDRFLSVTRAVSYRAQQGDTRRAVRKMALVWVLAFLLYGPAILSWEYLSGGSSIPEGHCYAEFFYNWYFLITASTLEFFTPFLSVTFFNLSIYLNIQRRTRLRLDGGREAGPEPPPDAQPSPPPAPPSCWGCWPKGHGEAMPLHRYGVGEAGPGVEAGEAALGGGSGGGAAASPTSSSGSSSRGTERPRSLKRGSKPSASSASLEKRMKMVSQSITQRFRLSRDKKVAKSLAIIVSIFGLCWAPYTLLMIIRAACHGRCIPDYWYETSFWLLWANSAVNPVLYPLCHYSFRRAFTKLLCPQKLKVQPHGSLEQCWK

SMILES | Ki [1] [nM] | Ki [2] [nM] | further results
C[C@@H]1CCCCN1CCc1ccc2cc(-c3ccc(C#N)cc3)ccc2c1 | 141 | 8.71 | 
CN(C)CCc1ccc2cc(-c3ccc(C#N)cc3)ccc2c1 | 45.3 | 2.65 | 
CCN(CC)CCc1ccc2cc(-c3ccc(C#N)cc3)ccc2c1 | 12.5 | 0.84 | 
N#Cc1ccc(-c2ccc3cc(CCN4CC=CC4)ccc3c2)cc1 | 66.1 | 3.31 | 
CC[C@@H]1CCCN1CCc1ccc2cc(-c3ccc(C#N)cc3)ccc2c1 | 33.7 | 8.61 | 
CN(CCO)CCc1ccc2cc(-c3ccc(C#N)cc3)ccc2c1 | 457 | 10.5 | 
C[C@H]1CCCN1CCc1ccc2cc(-c3ccc(C#N)cc3)ccc2c1 | 3.47 | 0.12 | 
N#Cc1ccc(-c2ccc3cc(CCN4CCCC4)ccc3c2)cc1 | 6.42 | 0.49 | 
C[C@@H]1CCCN1CCCOc1ccc(-c2ccc(C#N)cc2)cc1 | 1.96 | 0.22 | 
C[C@@H]1CCCN1CCc1ccc2cc(-c3ccc(C#N)cc3)ccc2c1 | 2.48 | 0.24 | Cmax [3]: 48 ng/mL; AUC(0-inf) [4]: 890 ng·h/mL; half-life [5]: 6.5 h; Kp [6]: 72; half-life [7]: 6.9 h; Vd [8]: 6 L/kg; bioavailability [9]: 55%; AUC(0-inf) [10]: 1640 ng·h/mL
CC(C)C1CCCN1CCc1ccc2cc(-c3ccc(C#N)cc3)ccc2c1 (stereo unspecified) | 233 | 27.3 | 
CC(C)CC1CCCN1CCc1ccc2cc(-c3ccc(C#N)cc3)ccc2c1 (stereo unspecified) | 465 | 273 | 
N#Cc1ccc(-c2ccc3cc(CCN4CCC[C@H]4CF)ccc3c2)cc1 | 9.77 | 0.81 | 
C[C@@H]1CCCN1CCc1cc2cc(-c3ccc(C#N)cc3)ccc2o1 |  |  | Cmax [3]: 29 ng/mL; AUC(0-inf) [4]: 349 ng·h/mL; half-life [5]: 5.2 h; half-life [7]: 5.3 h; Vd [8]: 12 L/kg; AUC(0-inf) [10]: 673 ng·h/mL
N#Cc1ccc(-c2ccc3cc(CCN4CCC[C@@H]4CO)ccc3c2)cc1 | 42.8 | 2.89 | 
N#Cc1ccc(-c2ccc3cc(CCN4CCC[C@H]4CO)ccc3c2)cc1 | 11 | 0.44 | 
CN(C)[C@@H]1CCN(CCc2ccc3cc(-c4ccc(C#N)cc4)ccc3c2)C1 | 100 | 20.1 | 
N#Cc1ccc(-c2ccc3cc(CCN4CC[C@@H](O)C4)ccc3c2)cc1 | 30.9 | 1.56 | 
CN(CCc1ccc2cc(-c3ccc(C#N)cc3)ccc2c1)C(C)(C)C | 27.9 | 1.09 | 
CCN(CCc1ccc2cc(-c3ccc(C#N)cc3)ccc2c1)C(C)C | 30.3 | 4.62 | 
CC1CCCN1CCc1ccc2cc(-c3ccc(C#N)cc3)ccc2c1 (stereo unspecified) | 1.24 | 0.18 | 
CCCN(C)CCc1ccc2cc(-c3ccc(C#N)cc3)ccc2c1 | 25.7 | 2.09 | 
